Experimental data published in ChEMBL document CHEMBL1123167, “Synthesis and evaluation of phenyl- and benzoylpiperazines as potential serotonergic agents” (J Med Chem, 1986).
Active and inactive are the calls of the source. No cut-off for these calls is given here.

How the values were obtained:
[1] = test system: Rattus norvegicus; assay: Stimulus generalization in DOM-trained rats at dosage 13.5 mg/kg. Number of animals responding/number of animals are 3/4; type: functional
[2] = test system: Rattus norvegicus; assay: Stimulus generalization in TFMPP-trained rats at dosage 1.2 mg/kg. Number of animals responding/number of animals are 4/4; type: functional
[3] = test system: Rattus norvegicus; assay: Stimulus generalization in DOM-trained rats at dosage 12 mg/kg. Number of animals responding/number of animals are 4/4; type: functional
[4] = Displacement of […] from 5-hydroxytryptamine 1 receptor of rat cortex
[5] = test system: Rattus norvegicus; assay: Stimulus generalization in TFMPP-trained rats at dosage 3.0 mg/kg. Number of animals responding/number of animals are 4/4; type: functional
[6] = test system: Rattus norvegicus; assay: Stimulus generalization in TFMPP-trained rats at dosage 15 mg/kg. Number of animals responding/number of animals are 3/3; type: functional
[7] = test system: Rattus norvegicus; assay: Stimulus generalization in TFMPP-trained rats at dosage 6.0 mg/kg. Number of animals responding/number of animals are 4/4; type: functional
[8] = test system: Rattus norvegicus; assay: Stimulus generalization in DOM-trained rats at dosage 6.0 mg/kg. Number of animals responding/number of animals are 5/5; type: functional
[9] = biological target: Serotonin 2 (5-HT2) receptor (Rattus norvegicus, UniProt P30994+P08909+P14842); assay: Displacement of [3H]ketanserin from 5-hydroxytryptamine 2 receptor of rat cortex
Summary of the method: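 Rat tissue homogenate (4 mg wet weight per assay) in 50 mM Tris, 5 mM MgCl2, 0.5 mM EDTA, pH 7.4 at 37 °C, competed against 0.4 nM [3H]ketanserin. Bound ligand was collected on glass fiber filters and counted by liquid scintillation. Assays were run in triplicate. IC50 came from a 23-point curve by nonlinear least-squares fitting, and Ki = IC50/(1 + [D]/KD).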

[10] = test system: Rattus norvegicus; assay: Stimulus generalization in DOM-trained rats at dosage 15 mg/kg. Number of animals responding/number of animals are 1/4; D=Disruption of behavior; type: functional, organism-based; set-up: dose 15 mg/kg
[11] = test system: Rattus norvegicus; assay: Stimulus generalization in TFMPP-trained rats at dosage 10 mg/kg. Number of animals responding/number of animals are 3/3; type: functional
[12] = test system: Rattus norvegicus; assay: Stimulus generalization in DOM-trained rats at dosage 18 mg/kg. Number of animals responding/number of animals are 0/4; D=Disruption of behavior; type: functional, organism-based; set-up: dose 18 mg/kg
[13] = test system: Rattus norvegicus; assay: Stimulus generalization in DOM-trained rats at dosage 14.0 mg/kg. Number of animals responding/number of animals are 1/5; D=Disruption of behavior; type: functional, organism-based; set-up: dose 14 mg/kg
[14] = test system: Rattus norvegicus; assay: Stimulus generalization in DOM-trained rats at dosage 12.0 mg/kg. Number of animals responding/number of animals are 5/5; type: functional
[15] = test system: Rattus norvegicus; assay: Stimulus generalization in TFMPP-trained rats at dosage 12.5 mg/kg. Number of animals responding/number of animals are 0/3; Disruption of Behavior; type: functional, organism-based; set-up: dose 12.5 mg/kg
[16] = test system: Rattus norvegicus; assay: Stimulus generalization in TFMPP-trained rats at dosage 5.0 mg/kg. Number of animals responding/number of animals are 3/3; type: functional
[17] = test system: Rattus norvegicus; assay: Stimulus generalization in DOM-trained rats at dosage 4.0 mg/kg. Number of animals responding/number of animals are 5/5; type: functional
[18] = test system: Rattus norvegicus; assay: Compound was evaluated for Effective Dose DOM-trained rats at dosage 12.0 mg/kg. Number of animals responding/number of animals are 5/5; type: functional
[19] = test system: Rattus norvegicus; assay: Stimulus generalization in DOM-trained rats at dosage 6.0 mg/kg. Number of animals responding/number of animals are 4/4; type: functional
[20] = test system: Rattus norvegicus; assay: Stimulus generalization in TFMPP-trained rats at dosage 8.0 mg/kg. Number of animals responding/number of animals are 3/3; type: functional
[21] = test system: Rattus norvegicus; assay: Stimulus generalization in TFMPP-trained rats at dosage 12.0 mg/kg. Number of animals responding/number of animals are 2/3; type: functional
[22] = test system: Rattus norvegicus; assay: Stimulus generalization in TFMPP-trained rats at dosage 1.5 mg/kg. Number of animals responding/number of animals are 3/3; type: functional
[23] = test system: Rattus norvegicus; assay: Stimulus generalization in DOM-trained rats at dosage 8.0 mg/kg. Number of animals responding/number of animals are 5/5; type: functional
[24] = test system: Rattus norvegicus; assay: Stimulus generalization in TFMPP-trained rats at dosage 2.0 mg/kg. Number of animals responding/number of animals are 4/4; type: functional
[25] = test system: Rattus norvegicus; assay: Stimulus generalization in TFMPP-trained rats at dosage 5.0 mg/kg. Number of animals responding/number of animals are 4/4; type: functional
[26] = test system: Rattus norvegicus; assay: Stimulus generalization in TFMPP-trained rats at dosage 10 mg/kg. Number of animals responding/number of animals are 5/5; type: functional
[27] = test system: Rattus norvegicus; assay: Stimulus generalization in TFMPP-trained rats at dosage 0.3 mg/kg. Number of animals responding/number of animals are 3/3; type: functional
[28] = test system: Rattus norvegicus; assay: Stimulus generalization in DOM-trained rats at dosage 0.1 mg/kg. Number of animals responding/number of animals are 3/3; type: functional
[29] = test system: Rattus norvegicus; assay: Stimulus generalization in DOM-trained rats at dosage 0.5 mg/kg. Number of animals responding/number of animals are 2/3; type: functional
[30] = test system: Rattus norvegicus; assay: Stimulus generalization in TFMPP-trained rats at dosage 1.2 mg/kg. Number of animals responding/number of animals are 5/5; type: functional
[31] = test system: Rattus norvegicus; assay: Stimulus generalization in TFMPP-trained rats at dosage 0.05 mg/kg. Number of animals responding/number of animals are 4/4; type: functional
[32] = test system: Rattus norvegicus; assay: Stimulus generalization in TFMPP-trained rats at dosage 0.1 mg/kg. Number of animals responding/number of animals are 4/5; type: functional
[33] = test system: Rattus norvegicus; assay: Stimulus generalization in DOM-trained rats at dosage 1.0 mg/kg. Number of animals responding/number of animals are 0/3; D=Disruption of behavior; type: functional, organism-based; set-up: dose 1 mg/kg
[34] = test system: Rattus norvegicus; assay: Stimulus generalization in TFMPP-trained rats at dosage 1.0 mg/kg. Number of animals responding/number of animals are 5/5; type: functional
[35] = test system: Rattus norvegicus; assay: Stimulus generalization in TFMPP-trained rats at dosage 0.4 mg/kg. Number of animals responding/number of animals are 3/4; type: functional
[36] = test system: Rattus norvegicus; assay: Stimulus generalization in DOM-trained rats at dosage 1.0 mg/kg. Number of animals responding/number of animals are 3/3; type: functional
[37] = test system: Rattus norvegicus; assay: Stimulus generalization in DOM-trained rats at dosage 9.0 mg/kg. Number of animals responding/number of animals are 3/3; type: functional
[38] = test system: Rattus norvegicus; assay: Stimulus generalization in DOM-trained rats at dosage 5.0 mg/kg. Number of animals responding/number of animals are 3/3; type: functional
[39] = test system: Rattus norvegicus; assay: Compound was evaluated for ED50 in DOM-trained rats at dosage 9.0 mg/kg. Number of animals responding/number of animals are 3/3; type: functional
[40] = test system: Rattus norvegicus; assay: Stimulus generalization in DOM-trained rats at dosage 8.0 mg/kg. Number of animals responding/number of animals are 3/3; type: functional
[41] = test system: Rattus norvegicus; assay: Stimulus generalization in DOM-trained rats at dosage 3.0 mg/kg. Number of animals responding/number of animals are 3/3; type: functional
[42] = test system: Rattus norvegicus; assay: Stimulus generalization in TFMPP-trained rats at dosage 0.50 mg/kg. Number of animals responding/number of animals are 5/5; type: functional; conditions: dose 0.5 mg/kg
[43] = test system: Rattus norvegicus; assay: Stimulus generalization in TFMPP-trained rats at dosage 0.20 mg/kg. Number of animals responding/number of animals are 4/4; type: functional; conditions: dose 0.2 mg/kg
[44] = test system: Rattus norvegicus; assay: Compound was evaluated for ED50 in TFMPP-trained rats at dosage 0.50 mg/kg. Number of animals responding/number of animals are 4/4; type: functional
[45] = test system: Rattus norvegicus; assay: Stimulus generalization in TFMPP-trained rats at dosage 0.1 mg/kg. Number of animals responding/number of animals are 4/4; type: functional
[46] = test system: Rattus norvegicus; assay: Stimulus generalization in TFMPP-trained rats at dosage 0.30 mg/kg. Number of animals responding/number of animals are 4/4; type: functional; conditions: dose 0.3 mg/kg
[47] = test system: Rattus norvegicus; assay: Stimulus generalization in TFMPP-trained rats at dosage 0.15 mg/kg. Number of animals responding/number of animals are 3/3; type: functional
[48] = test system: Rattus norvegicus; assay: Stimulus generalization in TFMPP-trained rats at dosage 0.35 mg/kg. Number of animals responding/number of animals are 4/4; type: functional

**Q.** For `COc1ccc(OC)c(N2CCNCC2)c1`, which Response [1] is on record?
**A.** 22%

**Q.** What about the Response [2] of the same compound?
**A.** 14%

**Q.** And the Response [3]?
**A.** 28%

**Q.** What about the Ki [4] of the same compound?
**A.** 1.03 µM

**Q.** And the Response [5]?
**A.** 6%

**Q.** And the Response [6]?
**A.** 14%

**Q.** And the Response [7]?
**A.** 14%

**Q.** And the Response [8]?
**A.** 10%

**Q.** And the Ki [9]?
**A.** 8.43 µM

**Q.** And the Response [10]?
**A.** inactive

**Q.** And the Response [11]?
**A.** 19%

**Q.** And the Response [12]?
**A.** inactive

**Q.** What about the Response [13] of the same compound?
**A.** inactive

**Q.** What does the source list for `COc1ccc(N)c(C(=O)CCN)c1`?
**A.** Ki [4]: 0.345 µM; Ki [9]: 8.48 µM

**Q.** What does the source list for `COc1ccc(OC)c(C(=O)N2CCNCC2)c1`?
**A.** Ki [4]: > 100 µM; Ki [9]: > 100 µM

**Q.** Which Ki [4] does the source give for `Cc1cccc(C(=O)N2CCNCC2)c1` here?
**A.** 20.7 µM

**Q.** What about the Ki [9] of the same compound?
**A.** 49 µM

**Q.** For `COc1cc(N2CCNCC2)c(OC)cc1C`, which Response [14] is on record?
**A.** 83%

**Q.** And the Response [15]?
**A.** Disrupted behaviour

**Q.** What about the Response [16] of the same compound?
**A.** 11%

**Q.** And the Response [17]?
**A.** 21%

**Q.** And the ED50 [18]?
**A.** 6.23 mg/kg

**Q.** What about the Response [19] of the same compound?
**A.** 53%

**Q.** And the Ki [4]?
**A.** 0.68 µM

**Q.** What about the Response [20] of the same compound?
**A.** 7%

**Q.** And the Response [21]?
**A.** 30%

**Q.** What about the Response [22] of the same compound?
**A.** 11%

**Q.** What about the Response [23] of the same compound?
**A.** 68%

**Q.** And the Ki [9]?
**A.** 4.71 µM

**Q.** With `Oc1ccccc1N1CCNCC1` as the compound, how does the Response [24] read?
**A.** 12%

**Q.** What about the Response [25] of the same compound?
**A.** 22%

**Q.** And the Ki [4]?
**A.** 0.15 µM

**Q.** And the Ki [9]?
**A.** 17.2 µM

**Q.** And the Response [26]?
**A.** 24%

**Q.** What about the Response [27] of the same compound?
**A.** 17%

**Q.** Which Ki [4] does the source give for `O=C(c1cccc(Cl)c1)N1CCNCC1` here?
**A.** 17.1 µM

**Q.** And the Ki [9]?
**A.** 55.6 µM

**Q.** Which results are given for `COc1ccccc1N1CCNCC1`?
**A.** Response [28]: 12%; Response [29]: 20%; Response [30]: 94%; Ki [4]: 0.035 µM; Response [31]: 23%; Response [32]: 33%; Response [33]: inactive; Ki [9]: 3.5 µM; Response [34]: 81%; Response [35]: 63%

**Q.** With `COc1cc(N2CCNCC2)c(OC)cc1Br` as the compound, how does the Response [36] read?
**A.** 19%

**Q.** And the Ki [4]?
**A.** 0.82 µM

**Q.** And the Response [37]?
**A.** 81%

**Q.** And the Response [38]?
**A.** 46%

**Q.** What about the ED50 [39] of the same compound?
**A.** 4.08 mg/kg

**Q.** What about the Ki [9] of the same compound?
**A.** 2.43 µM

**Q.** And the Response [40]?
**A.** 72%

**Q.** What about the Response [41] of the same compound?
**A.** 31%

**Q.** For `FC(F)(F)c1cccc(N2CCNCC2)c1`, which Response [42] is on record?
**A.** 93%

**Q.** What about the Response [43] of the same compound?
**A.** 51%

**Q.** And the ED50 [44]?
**A.** 0.17 mg/kg

**Q.** What about the Response [45] of the same compound?
**A.** 8%

**Q.** What about the Ki [4] of the same compound?
**A.** 0.02 µM

**Q.** And the Response [31]?
**A.** 25%

**Q.** And the Response [46]?
**A.** 70%

**Q.** What about the Response [47] of the same compound?
**A.** 42%

**Q.** And the Response [48]?
**A.** 90%

**Q.** And the Ki [9]?
**A.** 0.16 µM
